What was measured:
[1] = Apparent partition coefficient in phosphate buffer of pH 7.4 by HPLC analysis; format: physicochemical
Method in brief: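 Log Pexp measured at room temperature in 1-octanol/pH 7.4 phosphate buffer, phases mutually pre-saturated. Compound dissolved in octanol and shaken 30 min to equilibrium. Each phase analysed by HPLC, octanol phase first diluted 1:10 in acetonitrile. P taken as the ratio of octanol to buffer peak area.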

tyrosinase = test: Stability assessed as half life at 50 uM by HPLC analysis in presence of mushroom tyrosinase; format: ADME
Method in brief: (§1)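 Mushroom tyrosinase at 100U/mL in pH 7.4 phosphate buffer (2.4 mL) with DMSO (0.6 mL), 37 °C. Prodrug added from 10^-2 M stock, final substrate 5 x 10^-5 M, incubated with gentle stirring. Consumption followed by HPLC with UV at 300 nm, giving half-life of activation. Km and Vmax determined; turnover number derived from Vmax.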

[2] = Chemical stability in phosphate buffer of pH 7.4 at 10 uM by HPLC analysis; format: physicochemical; conditions: pH 7.4, 10 µM
Method in brief: (§2)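 Hydrolysis at 37 °C in pH 7.4 PBS containing 20% DMSO, substrate 10^-5 M. Aliquots analysed by reversed-phase HPLC with UV at 300 nm to give half-life.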

Plasma = test: Stability in 80% human plasma at 10 uM by HPLC analysis; format: ADME, cell-free
Method in brief: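 Pooled heparinised human plasma from healthy donors, stored at –70 °C, diluted to 80% (v/v) with pH 7.4 isotonic phosphate buffer. Substrate 10^-5 M, incubated at 37 °C. At intervals, 200 µL aliquots quenched in 400 µL acetonitrile and centrifuged; supernatant analysed by HPLC for substrate and products to give half-life.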

[3] = Chemical stability of the assessed as hydrolytic half life in phosphate buffer of pH 7.4 at 10 uM by HPLC analysis; format: physicochemical; method in brief: as §2
[4] = target: T1, Tyrosinase (Agaricus bisporus) (UniProt O42713); test: Binding affinity to Mushroom tyrosinase assessed as compound turnover by HPLC analysis; method in brief: as §1
T1 sequence (whole entry): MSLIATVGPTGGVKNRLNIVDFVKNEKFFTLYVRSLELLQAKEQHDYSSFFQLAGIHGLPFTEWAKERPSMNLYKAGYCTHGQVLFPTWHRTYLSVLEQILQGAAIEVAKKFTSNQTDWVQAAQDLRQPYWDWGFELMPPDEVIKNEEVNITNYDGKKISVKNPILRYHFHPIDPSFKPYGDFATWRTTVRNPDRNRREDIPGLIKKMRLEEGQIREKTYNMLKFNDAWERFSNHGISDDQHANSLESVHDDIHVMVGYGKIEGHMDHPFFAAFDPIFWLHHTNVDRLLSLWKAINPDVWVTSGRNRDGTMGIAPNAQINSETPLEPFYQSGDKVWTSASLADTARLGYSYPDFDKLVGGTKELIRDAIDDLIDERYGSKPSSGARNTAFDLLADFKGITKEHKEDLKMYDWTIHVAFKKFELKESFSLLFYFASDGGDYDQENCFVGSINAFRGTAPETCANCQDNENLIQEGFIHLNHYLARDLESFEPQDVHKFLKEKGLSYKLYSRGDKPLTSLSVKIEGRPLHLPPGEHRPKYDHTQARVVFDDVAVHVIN

[5] = Ratio of chemical stability in phosphate buffer of pH 7.4 to chemical stability in human plasma; format: ADME
Homo sapiens = organism: Homo sapiens; test: Stability assessed as hydrolytic half life in 80% human plasma at 10 uM by HPLC analysis
[6] = substrate: CN(/N=N/c1ccc(C#N)cc1)C(=O)NCCc1ccc(O)cc1; test: (§3) Activity at mushroom tyrosinase; conditions: Agaricus bisporus; method in brief: as §1
[7] = substrate: CCOC(=O)c1ccc(/N=N/N(C)C(=O)NCCc2ccc(O)c(O)c2)cc1; test: as §3; conditions: Agaricus bisporus; method in brief: as §1

Row | Molecule | logD [1] | half-life at 50 µM (tyrosinase) | Stability [2] | Stability (Plasma) | half-life at 10 µM [3] | Activity [4] | Ratio [5] | half-life at 10 µM (Homo sapiens) | further results
1 | CC(=O)c1ccc(/N=N/N(C)C(=O)NCCc2ccc(O)cc2)cc1 | 3.25 | 0.217 h | 15 days | 2 days |  |  |  |  | 
2 | CCOC(=O)c1ccc(/N=N/N(C)C(=O)NCCc2ccc(O)c(O)c2)cc1 | 3.78 | 0.102 h |  |  | 20.8 h | 6 s⁻¹ | 1.5 | 14.7 h | 
3 | NCCc1ccc(O)c(O)c1 |  |  |  |  |  | 439 s⁻¹ |  |  | 
4 | Cc1ccc(/N=N/N(C)C(=O)NCCc2ccc(O)c(O)c2)cc1 | 4.17 | 0.14 h | 2 days |  |  |  | 1.5 | 5.66 h | 
5 | CN(/N=N/c1ccc(C#N)cc1)C(=O)NCCc1ccc(O)cc1 | 2.89 | 0.197 h | 15 days | 2 days |  | 0.6 s⁻¹ |  |  | 
6 | NCCc1ccc(O)cc1 |  |  |  |  |  | 25.9 s⁻¹ |  |  | 
7 | Cc1ccc(/N=N/N(C)C(=O)NCCc2ccc(O)cc2)cc1 | 3.9 | 0.303 h |  | 2 days | 364 h |  |  |  | 
8 | CC(=O)c1ccc(/N=N/N(C)C(=O)NCCc2ccc(O)c(O)c2)cc1 | 3.24 | 0.165 h |  |  | 15.1 h |  | 1.5 | 9.3 h | 
9 | CCOC(=O)c1ccc(/N=N/N(C)C(=O)NCCc2ccc(O)cc2)cc1 | 3.96 | 0.215 h | 15 days |  |  |  |  | 71.5 h | 
10 | Tyrosinase (Agaricus bisporus), O42713 (protein) MSLIATVGPTGGVKNRLNIVDFVKNEKFFTLYVRSLELLQAKEQHDYSSFFQLAGIHGLPFTEWAKERPSMNLYKAGYCTHGQVLFPTWHRTYLSVLEQILQGAAIEVAKKFTSNQTDWVQAAQDLRQPYWDWGFELMPPDEVIKNEEVNITNYDGKKISVKNPILRYHFHPIDPSFKPYGDFATWRTTVRNPDRNRREDIPGLIKKMRLEEGQIREKTYNMLKFNDAWERFSNHGISDDQHANSLESVHDDIHVMVGYGKIEGHMDHPFFAAFDPIFWLHHTNVDRLLSLWKAINPDVWVTSGRNRDGTMGIAPNAQINSETPLEPFYQSGDKVWTSASLADTARLGYSYPDFDKLVGGTKELIRDAIDDLIDERYGSKPSSGARNTAFDLLADFKGITKEHKEDLKMYDWTIHVAFKKFELKESFSLLFYFASDGGDYDQENCFVGSINAFRGTAPETCANCQDNENLIQEGFIHLNHYLARDLESFEPQDVHKFLKEKGLSYKLYSRGDKPLTSLSVKIEGRPLHLPPGEHRPKYDHTQARVVFDDVAVHVIN |  |  |  |  |  |  |  |  | Km [6]: 310 µM; Vmax [6]: 0.03 mM/min; Km [7]: 710 µM; Vmax [7]: 0.31 mM/min

— ChEMBL document CHEMBL1153016, “Dopamine- and tyramine-based derivatives of triazenes: activation by tyrosinase and implications for prodrug design” (Eur J Med Chem, 2009)
